Assay [1] has as its system Hepatitis C virus. Description: Antiviral activity against Hepatitis C virus genotype 1b Con1 infected in human Huh-luc/neo-ET replicon cells assessed as reduction in viral RNA level after 48 hrs by RT-PCR. The assay is classed as functional, organism-based, Hepacivirus hominis. The gist of the method: (§1)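 Cells seeded at 1 × 10^5 per well and treated with DMSO or compound up to 250 nM for 24, 48 or 72 h. Total RNA diluted to 50 ng/μl. Replicon RNA (5′ UTR) measured in triplicate by one-step qRT-PCR, normalized to β-actin mRNA, and expressed as percent of mock control. Three independent repeats.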
(In antiviral work, replicon cells carry a viral genome segment that copies itself.)

In assay [2] the test system is Hepatitis C virus. Description: Antiviral activity against Hepatitis C virus genotype 2a JFH1 infected in human YSGR-JFH replicon cells assessed as inhibition of virus RNA level after 72 hrs by quantitative RT-PCR. The assay is classed as functional, organism-based, Hepacivirus hominis. The settings on record: subtype 2a JFH1, 72 h. The gist of the method:
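YSGR-JFH genotype 2a subgenomic replicon cells (maintained with 400 μg/ml G418), 1 × 10^5 per well, incubated with DMSO, serially varied compound, or IFN-α-2a for 72 h. HCV RNA by qRT-PCR normalized to β-actin, as percent of mock-treated control. Mean ± SD of three independent experiments.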

In assay [3] the test system is Hepatitis C virus. Description: Antiviral activity against Hepatitis C virus genotype 1b Con1 infected in human Huh-luc/neo-ET replicon cells assessed as reduction of virus-induced cytopathic effect after 72 hrs by luciferase reporter assay. It is filed as functional, organism-based, Hepacivirus hominis. In a few lines:
(§2)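 Replicon cells grown without G418, seeded at 5 × 10^3 per well, treated next day in duplicate with serial dilutions (DMSO control) at 37°C for 72 h. After a PBS wash, cells lysed in ice-cold passive lysis reagent and firefly luciferase RLU read as percent of compound-free control. EC50 by nonlinear regression of the dose-effect curve.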

Another assay has as its target Cytochrome c (Homo sapiens, UniProt P99999). Description: Binding affinity to Cytochrome C.
In a further assay the test system is CCRF-CEM. Description: Mitochondrial DNA toxicity in human CEM cells. It is filed as cell-based. The gist of the method:
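CEM cell lysates slot-blotted and hybridized with an mtDNA-specific probe, then reprobed with an Alu probe as internal control. Bands quantified by autoradiography and densitometry.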

The subject of assay [4] is Hepatitis C virus. As to the kind of experiment: Antiviral activity against Hepatitis C virus genotype 1b Con1 infected in human Huh-luc/neo-ET replicon cells assessed as reduction of replicon luciferase signal after 72 hrs by luciferase reporter assay. It is filed as functional, organism-based, Hepacivirus hominis. In a few lines:
as §2

Assay [5] relates to Hepatitis C virus. As to the kind of experiment: Antiviral activity against Hepatitis C virus genotype 1b Con1 infected in human Huh-luc/neo-ET replicon cells assessed as inhibition of virus-induced cytopathic effect after 24 hrs by luciferase reporter assay. It is filed as functional, organism-based, Hepacivirus hominis. In a few lines:
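Huh-luc/neo-ET cells seeded at 1 × 10^5 per well and treated with DMSO or serially diluted compound up to 250 nM. Harvested at 24 or 48 h. Luciferase run in triplicate and RLU normalized to total protein (Bradford), expressed as percent of mock control. Three independent repeats averaged.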

Assay [6] has as its system Hepatitis C virus. Description: Antiviral activity against Hepatitis C virus genotype 1b Con1 infected in human Huh-luc/neo-ET replicon cells assessed as reduction in viral RNA level after 24 hrs by RT-PCR. It is filed as functional, organism-based, Hepacivirus hominis. In a few lines: as §1
In assay [7] the test system is Hepatitis C virus. Description: Antiviral activity against Hepatitis C virus genotype 1b Con1 infected in human Huh-luc/neo-ET replicon cells assessed as reduction in viral RNA level after 72 hrs by RT-PCR. The assay is classed as functional, organism-based, Hepacivirus hominis. In a few lines: as §1

Chain of Cytochrome c (P99999 whole entry): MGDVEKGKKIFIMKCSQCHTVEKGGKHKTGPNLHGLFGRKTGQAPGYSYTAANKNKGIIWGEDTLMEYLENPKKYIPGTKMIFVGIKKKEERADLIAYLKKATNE

`O=C(O)c1cc(C(=O)O)cc(-c2ccc(-c3c4nc(c(-c5ccc(-c6cc(C(=O)O)cc(C(=O)O)c6)cc5)c5ccc([nH]5)c(-c5ccc(-c6cc(C(=O)O)cc(C(=O)O)c6)cc5)c5ccc([nH]5)c(-c5ccc(-c6cc(C(=O)O)cc(C(=O)O)c6)cc5)c5nc3C=C5)C=C4)cc2)c1`: the EC50 (commonly the concentration that produces a half-maximal response) was found to be 36.2 nM in the assay on Hepatitis C virus [1]; 1380 nM in the assay with Hepatitis C virus [2]; 17.6 nM in the assay on Hepatitis C virus [3]; 24 nM in the assay with Hepatitis C virus [4]; 57.8 nM in the assay on Hepatitis C virus [5]; 67.8 nM in the assay with Hepatitis C virus [6]. The concentration giving a half-maximal response (EC50) in the assay on Hepatitis C virus [7] was determined as 29.2 nM. Also, the inhibition result with Hepatitis C virus [1] (Hepacivirus hominis), in the assay on Hepatitis C virus [3] (Hepacivirus hominis), in the assay on Hepatitis C virus [5] (Hepacivirus hominis), in the assay on Hepatitis C virus [6] (Hepacivirus hominis) and in the assay with Hepatitis C virus [7] (Hepacivirus hominis) was “Dose-dependent effect” each time. Besides, the affinity on Cytochrome c, expressed as Kd, was 1500 nM. In the assay on CCRF-CEM, the IC50 (in general, the concentration that gives 50% inhibition) was > 50000 nM.

The values above are taken from ChEMBL document CHEMBL1212775, “A novel class of meso-tetrakis-porphyrin derivatives exhibits potent activities against hepatitis C virus genotype 1b replicons in vitro” (Antimicrob Agents Chemother, 2010).
